Laboratory results as given in ChEMBL document CHEMBL3774372, “Design, physico-chemical properties and biological evaluation of some new N-[(phenoxy)alkyl]- and N-{2-[2-(phenoxy)ethoxy]ethyl}aminoalkanols as anticonvulsant agents” (Bioorg Med Chem, 2016).
The source made the active and inactive calls.

Key:
[1] = biological target: Mu-type opioid receptor (Homo sapiens) (UniProt P35372); test: Displacement of [3H]DAMGO from human recombinant Mu-type opioid receptor expressed in CHO cells at 10^-5 M; format: cell-based
Summary of the method: (§1)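 Radioligand binding screen run at a single test concentration of 10^-5 M. Each target used its stated receptor source (human recombinant CHO or HEK-293 cells, endogenous cell lines, or rat tissue membranes) with the listed radioligand.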

[2] = species on record: Rattus norvegicus; test: Displacement of […] from rat cerebral cortex GABA-gated chloride channel at 10^-5 M; format: tissue-based; summary of the method: as §1
[3] = biological target: Endothelin-1 receptor (Homo sapiens) (UniProt P25101); test: Displacement of [125I]Endothelin-1 from human recombinant Endothelin-1 receptor expressed in CHO cells at 10^-5 M; format: cell-based; summary of the method: as §1
[4] = biological target: Somatostatin receptor (Mus musculus) (UniProt P30935+O08858+P30875+P30873+P49660); test: Displacement of [125I]Tyr11-somatostatin-14 from somatostatin receptor in mouse AtT20 cells at 10^-5 M; format: cell-based; summary of the method: as §1
[5] = biological target: Melanocortin receptor 4 (Homo sapiens) (UniProt P32245); test: Displacement of [125I]NDP-alpha-MSH from human recombinant MC4 receptor expressed in CHO cells at 10^-5 M; format: cell-based; summary of the method: as §1
[6] = biological target: Substance-K receptor (Homo sapiens) (UniProt P21452); test: Displacement of [125I]NKA from human recombinant NK2 receptor expressed in CHO cells at 10^-5 M; format: cell-based; summary of the method: as §1
[7] = biological target: Sodium-dependent serotonin transporter (Homo sapiens) (UniProt P31645); test: Displacement of [3H]imipramine from human recombinant 5-HT transporter expressed in CHO cells at 10^-5 M; format: cell-based
Summary of the method: (§2)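 Radioligand displacement screen with the test agent at a single 10^-5 M concentration; receptor source and radioligand per target as tabulated (recombinant human cell lines or rat cerebral cortex/urinary bladder).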

[8] = tested on: Mus musculus; test: Anticonvulsant activity in mouse assessed as protection against maximal electric shock-induced seizures at 30 mg/kg, ip measured after 0.5 hrs; format: functional, organism-based
Summary of the method: (§3)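 Mice dosed ip with suspension in 0.5% methylcellulose; maximal electroshock applied at the listed time after dosing. Protection = abolition of hindlimb tonic extension component of seizure; reported as animals protected/animals tested.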

[9] = tested on: Rattus norvegicus; test: Anticonvulsant activity in pilocarpine-induced status epilepticus Sprague-Dawley rat model at 30 mg/kg, ip after 1 hr during post stage 3 seizure; format: functional, organism-based
Summary of the method: (§4)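 Rats given pilocarpine 50 mg/kg ip and observed to first convulsive seizure (Racine stage 3–5, time zero); test drug then given ip in 0.5% methylcellulose. Efficacy = halting further stage 3–5 convulsive seizures; scored protected/tested, time after first stage 3 seizure.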

[10] = biological target: Beta-2 adrenergic receptor (Homo sapiens) (UniProt P07550); test: Displacement of [3H](-)CGP12177 from human recombinant Beta-2 adrenergic receptor expressed in CHO cells at 10^-5 M; format: cell-based; summary of the method: as §1
[11] = biological target: Sodium-dependent dopamine transporter (Homo sapiens) (UniProt Q01959); test: Displacement of [3H]BTCP from human recombinant dopamine transporter expressed in CHO cells at 10^-5 M; format: cell-based; summary of the method: as §1
[12] = tested on: Mus musculus; test: Anticonvulsant activity in mouse assessed as protection against subcutaneous pentylenetetrazol-induced seizures at 30 mg/kg, ip measured after 0.5 hrs; format: functional, organism-based
Summary of the method: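 Mice dosed ip as 0.5% methylcellulose suspension; pentylenetetrazole 85 mg/kg in 0.9% NaCl injected subcutaneously into posterior midline, animals watched at least 30 min. Protection = no threshold seizure (single clonic spasm episode lasting ≥5 s); scored protected/tested.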

[13] = species on record: Rattus norvegicus; test: Displacement of [3H]D888 from rat cerebral cortex L-type calcium channel verapamil binding site at 10^-5 M; format: tissue-based; summary of the method: as §1
[14] = biological target: Adrenergic receptor alpha-2 (Rattus norvegicus) (UniProt P22086+P19328+P22909); test: Displacement of [3H]RX 821002 from rat cerebral cortex Alpha-2 adrenergic receptor at 10^-5 M; format: tissue-based; summary of the method: as §1
[15] = species on record: Rattus norvegicus; test: Displacement of [125I][Tyr4]bombesin from rat cerebral cortex Bombesin receptor at 10^-5 M; format: tissue-based; summary of the method: as §1
[16] = biological target: Galanin receptor type 1 (Homo sapiens) (UniProt P47211); test: Displacement of [125I]galanin from human recombinant GAL1 receptor expressed in HEK293 cells at 10^-5 M; format: cell-based; summary of the method: as §1
[17] = biological target: Neuromedin-K receptor (Homo sapiens) (UniProt P29371); test: Displacement of [3H]SR142801 from human recombinant NK3 receptor expressed in CHO cells at 10^-5 M; format: cell-based; summary of the method: as §2
[18] = biological target: 5-hydroxytryptamine receptor 1A (Homo sapiens) (UniProt P08908); test: Displacement of [3H]8-OHDPAT from human recombinant 5-HT1A receptor expressed in HEK293 cells at 10^-5 M; format: cell-based; summary of the method: as §1
[19] = tested on: Rattus norvegicus; test: Anticonvulsant activity in pilocarpine-induced status epilepticus Sprague-Dawley rat model at 30 mg/kg, ip after 4 hrs during post stage 3 seizure; format: functional, organism-based; summary of the method: as §4
[20] = tested on: Jurkat; test: Displacement of [3H]DTG from sigma receptor in human jurkat cells at 10^-5 M; format: cell-based; summary of the method: as §1
[21] = biological target: Muscarinic acetylcholine receptor M4 (Homo sapiens) (UniProt P08173); test: Displacement of [3H]4-DAMP from human recombinant muscarinic M4 receptor expressed in CHO cells at 10^-5 M; format: cell-based; summary of the method: as §1
[22] = biological target: D(1A) dopamine receptor (Homo sapiens) (UniProt P21728); test: Displacement of [3H]SCH23390 from human recombinant Dopamine D1 receptor expressed in CHO cells at 10^-5 M; format: cell-based; summary of the method: as §2
[23] = biological target: Vasopressin V1a receptor (Homo sapiens) (UniProt P37288); test: Displacement of [3H]AVP from human recombinant arginine vasopressin receptor 1a expressed in CHO cells at 10^-5 M; format: cell-based; summary of the method: as §1
[24] = biological target: Muscarinic acetylcholine receptor M5 (Homo sapiens) (UniProt P08912); test: Displacement of [3H]4-DAMP from human recombinant muscarinic M5 receptor expressed in CHO cells at 10^-5 M; format: cell-based; summary of the method: as §1
[25] = biological target: Nociceptin receptor (Homo sapiens) (UniProt P41146); test: Displacement of [3H]nociceptin from human recombinant Nociceptin receptor expressed in HEK293 cells at 10^-5 M; format: cell-based; summary of the method: as §2
[26] = biological target: Sodium-dependent noradrenaline transporter (Homo sapiens) (UniProt P23975); test: Displacement of [3H]nisoxentine from human recombinant norepinephrine transporter expressed in CHO cells at 10^-5 M; format: cell-based; summary of the method: as §2
[27] = biological target: 5-hydroxytryptamine receptor 2B (Homo sapiens, UniProt P41595); test: Displacement of [125I](+/-)DOI from human recombinant 5-HT2B receptor expressed in CHO cells at 10^-5 M; format: cell-based
[28] = biological target: Muscarinic acetylcholine receptor M2 (Homo sapiens) (UniProt P08172); test: Displacement of [3H]AF-DX384 from human recombinant muscarinic M2 receptor expressed in CHO cells at 10^-5 M; format: cell-based; summary of the method: as §1
[29] = tested on: Mus musculus; test: Anticonvulsant activity in mouse assessed as protection against maximal electric shock-induced seizures at 30 mg/kg, ip measured after 4 hrs; format: functional, organism-based; summary of the method: as §3
[30] = biological target: Cannabinoid receptor 1 (Homo sapiens) (UniProt P21554); test: Displacement of [3H]CP 55940 from human recombinant CB1 receptor expressed in CHO cells at 10^-5 M; format: cell-based; summary of the method: as §1
[31] = biological target: Substance-P receptor (Homo sapiens) (UniProt P25103); test: Displacement of [125I]BH-SP from NK1 receptor in human U373MG cells at 10^-5 M; format: cell-based; conditions: U-373MG ATCC; summary of the method: as §1
Chain of Substance-P receptor (Homo sapiens) (P25103 whole entry): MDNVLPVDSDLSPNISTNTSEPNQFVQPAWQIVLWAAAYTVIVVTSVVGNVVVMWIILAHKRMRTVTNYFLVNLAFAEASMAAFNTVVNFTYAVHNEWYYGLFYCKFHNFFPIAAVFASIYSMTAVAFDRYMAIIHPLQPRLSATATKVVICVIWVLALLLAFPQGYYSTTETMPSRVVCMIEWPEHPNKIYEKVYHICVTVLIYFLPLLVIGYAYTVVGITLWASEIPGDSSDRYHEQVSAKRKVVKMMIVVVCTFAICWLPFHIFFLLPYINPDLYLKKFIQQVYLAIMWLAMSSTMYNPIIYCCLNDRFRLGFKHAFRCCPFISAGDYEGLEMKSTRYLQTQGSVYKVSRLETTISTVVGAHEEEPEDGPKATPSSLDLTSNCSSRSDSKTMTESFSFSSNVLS

Chain of Neuromedin-K receptor (Homo sapiens) (P29371 whole entry): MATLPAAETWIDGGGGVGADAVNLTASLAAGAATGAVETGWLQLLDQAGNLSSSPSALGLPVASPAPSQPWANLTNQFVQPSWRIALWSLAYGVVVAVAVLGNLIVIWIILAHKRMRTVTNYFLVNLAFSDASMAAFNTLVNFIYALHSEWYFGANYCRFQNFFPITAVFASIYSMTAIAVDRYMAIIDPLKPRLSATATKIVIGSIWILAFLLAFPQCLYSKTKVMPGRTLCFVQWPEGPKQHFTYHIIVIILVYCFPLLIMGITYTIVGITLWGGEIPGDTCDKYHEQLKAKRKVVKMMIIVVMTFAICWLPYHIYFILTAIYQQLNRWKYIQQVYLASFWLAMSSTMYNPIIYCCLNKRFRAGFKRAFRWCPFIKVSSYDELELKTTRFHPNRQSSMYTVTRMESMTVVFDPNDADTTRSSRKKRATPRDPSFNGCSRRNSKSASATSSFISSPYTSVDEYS
Chain of Sodium-dependent dopamine transporter (Homo sapiens) (Q01959 whole entry): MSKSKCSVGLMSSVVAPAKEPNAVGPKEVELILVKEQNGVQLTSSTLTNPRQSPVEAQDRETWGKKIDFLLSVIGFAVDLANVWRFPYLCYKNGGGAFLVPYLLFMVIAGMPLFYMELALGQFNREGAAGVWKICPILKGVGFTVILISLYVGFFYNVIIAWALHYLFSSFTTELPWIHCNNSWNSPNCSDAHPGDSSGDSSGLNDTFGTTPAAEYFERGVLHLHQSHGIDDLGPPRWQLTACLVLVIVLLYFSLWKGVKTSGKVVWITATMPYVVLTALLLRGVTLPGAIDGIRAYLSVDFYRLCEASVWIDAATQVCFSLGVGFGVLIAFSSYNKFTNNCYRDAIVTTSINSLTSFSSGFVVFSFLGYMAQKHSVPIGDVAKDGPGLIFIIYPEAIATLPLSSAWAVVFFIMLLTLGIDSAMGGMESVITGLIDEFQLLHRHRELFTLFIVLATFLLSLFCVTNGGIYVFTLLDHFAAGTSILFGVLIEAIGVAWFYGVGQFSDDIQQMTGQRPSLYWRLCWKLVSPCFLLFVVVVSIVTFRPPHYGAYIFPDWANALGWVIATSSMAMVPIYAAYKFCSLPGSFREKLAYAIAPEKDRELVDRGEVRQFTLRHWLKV
Chain of Galanin receptor type 1 (Homo sapiens) (P47211 whole entry): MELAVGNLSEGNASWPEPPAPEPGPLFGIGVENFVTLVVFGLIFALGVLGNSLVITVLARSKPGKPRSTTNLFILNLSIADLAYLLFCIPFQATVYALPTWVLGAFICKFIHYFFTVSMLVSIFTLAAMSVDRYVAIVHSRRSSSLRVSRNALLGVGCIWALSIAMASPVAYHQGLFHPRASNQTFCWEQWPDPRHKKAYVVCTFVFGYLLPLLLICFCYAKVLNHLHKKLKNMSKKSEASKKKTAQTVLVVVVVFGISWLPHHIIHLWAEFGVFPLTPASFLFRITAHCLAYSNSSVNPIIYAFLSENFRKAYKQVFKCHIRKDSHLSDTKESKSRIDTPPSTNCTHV
Chain of Beta-2 adrenergic receptor (Homo sapiens) (P07550 whole entry, looked up): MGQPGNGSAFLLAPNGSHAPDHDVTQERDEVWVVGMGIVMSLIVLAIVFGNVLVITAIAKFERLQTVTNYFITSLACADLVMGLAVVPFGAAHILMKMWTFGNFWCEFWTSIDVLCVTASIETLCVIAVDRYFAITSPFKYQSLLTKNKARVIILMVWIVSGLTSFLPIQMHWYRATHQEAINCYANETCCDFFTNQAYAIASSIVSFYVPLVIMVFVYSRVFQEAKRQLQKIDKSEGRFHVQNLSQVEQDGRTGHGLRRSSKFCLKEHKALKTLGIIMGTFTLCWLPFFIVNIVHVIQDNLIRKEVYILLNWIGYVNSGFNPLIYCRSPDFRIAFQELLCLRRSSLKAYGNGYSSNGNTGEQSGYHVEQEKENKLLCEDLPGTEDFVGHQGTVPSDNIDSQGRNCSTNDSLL
Chain of D(1A) dopamine receptor (Homo sapiens) (P21728 whole entry): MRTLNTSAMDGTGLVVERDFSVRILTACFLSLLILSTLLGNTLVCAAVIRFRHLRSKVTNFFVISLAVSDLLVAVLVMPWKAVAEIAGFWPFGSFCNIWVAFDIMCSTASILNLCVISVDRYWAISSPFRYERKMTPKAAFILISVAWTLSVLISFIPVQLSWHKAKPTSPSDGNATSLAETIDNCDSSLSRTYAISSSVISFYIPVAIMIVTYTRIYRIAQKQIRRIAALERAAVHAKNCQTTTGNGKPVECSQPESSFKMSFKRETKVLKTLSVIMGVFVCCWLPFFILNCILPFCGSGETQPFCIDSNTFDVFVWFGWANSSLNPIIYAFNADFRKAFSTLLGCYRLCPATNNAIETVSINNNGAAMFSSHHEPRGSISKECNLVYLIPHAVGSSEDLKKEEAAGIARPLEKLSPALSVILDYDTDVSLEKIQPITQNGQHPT
Chain of Cannabinoid receptor 1 (Homo sapiens) (P21554 whole entry): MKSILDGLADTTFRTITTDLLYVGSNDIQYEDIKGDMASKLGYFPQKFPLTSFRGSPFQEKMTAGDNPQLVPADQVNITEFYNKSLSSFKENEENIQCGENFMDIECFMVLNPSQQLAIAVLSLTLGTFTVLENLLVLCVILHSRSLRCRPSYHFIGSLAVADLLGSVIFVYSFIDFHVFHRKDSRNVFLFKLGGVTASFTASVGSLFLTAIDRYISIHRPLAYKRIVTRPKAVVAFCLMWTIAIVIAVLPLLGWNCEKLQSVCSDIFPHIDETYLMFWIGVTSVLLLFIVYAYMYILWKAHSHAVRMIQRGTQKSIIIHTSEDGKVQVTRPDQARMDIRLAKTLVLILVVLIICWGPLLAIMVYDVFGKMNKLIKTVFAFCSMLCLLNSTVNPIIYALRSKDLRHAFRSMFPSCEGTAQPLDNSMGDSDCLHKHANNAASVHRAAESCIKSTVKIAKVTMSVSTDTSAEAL
Chain of Muscarinic acetylcholine receptor M5 (Homo sapiens) (P08912 whole entry): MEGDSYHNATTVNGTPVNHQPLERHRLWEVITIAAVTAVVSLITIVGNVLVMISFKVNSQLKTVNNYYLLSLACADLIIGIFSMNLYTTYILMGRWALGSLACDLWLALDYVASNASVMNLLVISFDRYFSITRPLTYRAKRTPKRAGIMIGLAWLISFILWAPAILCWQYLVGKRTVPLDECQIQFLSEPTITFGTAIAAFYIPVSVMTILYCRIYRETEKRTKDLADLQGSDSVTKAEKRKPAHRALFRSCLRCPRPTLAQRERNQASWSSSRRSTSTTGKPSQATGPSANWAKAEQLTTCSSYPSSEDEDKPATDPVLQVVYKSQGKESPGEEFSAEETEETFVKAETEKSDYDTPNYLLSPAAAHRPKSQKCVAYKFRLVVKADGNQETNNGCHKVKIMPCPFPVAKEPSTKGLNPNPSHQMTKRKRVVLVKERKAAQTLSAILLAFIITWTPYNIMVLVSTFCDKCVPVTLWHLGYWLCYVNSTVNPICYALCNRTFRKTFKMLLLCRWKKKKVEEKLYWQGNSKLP
Chain of Muscarinic acetylcholine receptor M2 (Homo sapiens) (P08172 whole entry): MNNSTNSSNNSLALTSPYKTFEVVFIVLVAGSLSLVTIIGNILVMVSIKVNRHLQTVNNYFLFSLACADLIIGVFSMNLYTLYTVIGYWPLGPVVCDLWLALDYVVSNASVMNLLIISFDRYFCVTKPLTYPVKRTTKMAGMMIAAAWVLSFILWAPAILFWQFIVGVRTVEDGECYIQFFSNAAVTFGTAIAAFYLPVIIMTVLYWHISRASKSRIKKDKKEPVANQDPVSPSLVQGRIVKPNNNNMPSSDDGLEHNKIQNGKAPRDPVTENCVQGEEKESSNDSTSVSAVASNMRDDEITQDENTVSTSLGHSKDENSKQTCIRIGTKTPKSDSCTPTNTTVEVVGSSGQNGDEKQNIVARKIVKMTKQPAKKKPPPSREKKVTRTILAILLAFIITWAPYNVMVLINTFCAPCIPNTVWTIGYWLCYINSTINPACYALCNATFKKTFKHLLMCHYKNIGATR
Chain of 5-hydroxytryptamine receptor 1A (Homo sapiens) (P08908 whole entry): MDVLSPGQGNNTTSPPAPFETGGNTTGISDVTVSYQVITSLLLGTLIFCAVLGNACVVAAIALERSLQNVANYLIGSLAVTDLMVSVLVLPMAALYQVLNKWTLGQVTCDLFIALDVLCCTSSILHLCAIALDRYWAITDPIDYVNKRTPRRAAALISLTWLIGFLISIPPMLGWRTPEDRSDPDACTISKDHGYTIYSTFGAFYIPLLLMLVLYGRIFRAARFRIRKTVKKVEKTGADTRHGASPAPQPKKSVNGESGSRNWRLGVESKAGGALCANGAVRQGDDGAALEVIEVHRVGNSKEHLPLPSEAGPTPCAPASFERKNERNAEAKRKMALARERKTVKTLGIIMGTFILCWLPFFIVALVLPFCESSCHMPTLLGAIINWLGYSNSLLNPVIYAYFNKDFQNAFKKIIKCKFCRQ
Chain of Melanocortin receptor 4 (Homo sapiens) (P32245 whole entry): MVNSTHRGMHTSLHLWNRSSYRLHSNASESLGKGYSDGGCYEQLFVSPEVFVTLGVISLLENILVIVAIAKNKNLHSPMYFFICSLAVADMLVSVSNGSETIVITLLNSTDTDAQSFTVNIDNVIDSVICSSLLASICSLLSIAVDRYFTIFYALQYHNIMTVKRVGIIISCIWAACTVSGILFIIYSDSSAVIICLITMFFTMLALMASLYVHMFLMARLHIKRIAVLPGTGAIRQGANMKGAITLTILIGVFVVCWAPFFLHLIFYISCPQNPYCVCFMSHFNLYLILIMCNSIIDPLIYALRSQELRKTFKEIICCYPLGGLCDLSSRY

Question: How did the inhibition [1] turn out when Cc1cccc(C)c1OCCOCCN[C@H](C)CO was run?
Answer: Its inhibition is 23.6%.

Question: What about the inhibition [2] of the same molecule?
Answer: The inhibition was -7.6%.

Question: What about the inhibition [3] of the same molecule?
Answer: Its inhibition is -3.4%.

Question: What about the inhibition [4] of the same molecule?
Answer: Its inhibition is -5.5%.

Question: And the inhibition [5]?
Answer: The inhibition was 5.3%.

Question: And the inhibition [6]?
Answer: Its inhibition is 2.2%.

Question: What about the inhibition [7] of the same molecule?
Answer: The inhibition was 96.5%.

Question: And the Activity [8]?
Answer: Its Activity is “Active”.

Question: What about the Activity [9] of the same molecule?
Answer: The Activity was “inactive”.

Question: And the inhibition [10]?
Answer: Its inhibition is 2%.

Question: What about the inhibition [11] of the same molecule?
Answer: The inhibition was 24.5%.

Question: What about the Activity [12] of the same molecule?
Answer: The Activity was “inactive”.

Question: And the inhibition [13]?
Answer: Its inhibition is 43.6%.

Question: What about the inhibition [14] of the same molecule?
Answer: The inhibition was 42.8%.

Question: And the inhibition [15]?
Answer: Its inhibition is -1.4%.

Question: And the inhibition [16]?
Answer: The inhibition was -0.7%.

Question: And the inhibition [17]?
Answer: The inhibition was 8%.

Question: What about the inhibition [18] of the same molecule?
Answer: The inhibition was 70.6%.

Question: What about the Activity [19] of the same molecule?
Answer: The Activity was “inactive”.

Question: What about the inhibition [20] of the same molecule?
Answer: The inhibition was 92.9%.

Question: What about the inhibition [21] of the same molecule?
Answer: Its inhibition is 11.2%.

Question: What about the inhibition [22] of the same molecule?
Answer: The inhibition was 12.4%.

Question: What about the inhibition [23] of the same molecule?
Answer: Its inhibition is -3.2%.

Question: And the inhibition [24]?
Answer: Its inhibition is 8.6%.

Question: What about the inhibition [25] of the same molecule?
Answer: The inhibition was 1.5%.

Question: And the inhibition [26]?
Answer: Its inhibition is 52.6%.

Question: What about the inhibition [27] of the same molecule?
Answer: The inhibition was 89.4%.

Question: What about the inhibition [28] of the same molecule?
Answer: Its inhibition is 20.8%.

Question: What about the Activity [29] of the same molecule?
Answer: Its Activity is “inactive”.

Question: And the inhibition [30]?
Answer: The inhibition was 12.6%.

Question: And the inhibition [31]?
Answer: Its inhibition is 17.3%.

Question: Which results are given for Cc1cccc(C)c1OCCOCCN[C@@H](C)CO?
Answer: inhibition [1]: 40.2%; inhibition [2]: 4.6%; inhibition [3]: -4.4%; inhibition [4]: -2%; inhibition [5]: 9%; inhibition [6]: 41.2%; inhibition [7]: 91.4%; Activity [8]: Active; Activity [9]: inactive; inhibition [10]: 5.7%; inhibition [11]: 16.2%; Activity [12]: inactive; inhibition [13]: 65.9%; inhibition [14]: 35.5%; inhibition [15]: -5.4%; inhibition [16]: -0.4%; inhibition [17]: 15%; inhibition [18]: 63.9%; Activity [19]: inactive; inhibition [20]: 95.6%; inhibition [21]: 15.7%; inhibition [22]: 16.2%; inhibition [23]: -0.8%; inhibition [24]: 5.7%; inhibition [25]: 0.2%; inhibition [26]: 34.5%; inhibition [27]: 78.8%; inhibition [28]: 37.2%; Activity [29]: inactive; inhibition [30]: 11.1%; inhibition [31]: 51.7%
